Bioassay records: PubChem BioAssay, several laboratories
Most compounds without a hit are left out; they make up all but 3.7% or so of the library.
m-calpain inh = inhibitors of pig calpain II, primary screen, biochemical, fluorogenic peptide substrate, 1536-well; AID 1236, 2008; 220,000 tested, 0.37% active; purified calpain II, 30 min; inhibition, % at 16 µM;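 active = inhibition above about 50%, limit read from the data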
KCC2 mod = KCC2 cotransporter modulators, thallium flux, primary screen, cell-based, HEK293 KCC2, FluoZin-2 fluorescence, MLSMR; 190,000 tested, 2.2% active; B-score of Tl+ flux slope (higher = more flux/activation; lower = inhibition) at 10 µM; Solute carrier family 12 member 5 (Homo sapiens), Q9H2X9; KCC2 cells, thallium flux FluoZin-2 fluorescence;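 active = thallium flux slope and its plate-corrected score both differing from the plate sample mean at a set confidence after two filtering rounds, in either direction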;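 also: slope of fluorescence scaled to starting intensity during 10 to 20 s after thallium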
Target sequence (Q9H2X9 whole entry, looked up): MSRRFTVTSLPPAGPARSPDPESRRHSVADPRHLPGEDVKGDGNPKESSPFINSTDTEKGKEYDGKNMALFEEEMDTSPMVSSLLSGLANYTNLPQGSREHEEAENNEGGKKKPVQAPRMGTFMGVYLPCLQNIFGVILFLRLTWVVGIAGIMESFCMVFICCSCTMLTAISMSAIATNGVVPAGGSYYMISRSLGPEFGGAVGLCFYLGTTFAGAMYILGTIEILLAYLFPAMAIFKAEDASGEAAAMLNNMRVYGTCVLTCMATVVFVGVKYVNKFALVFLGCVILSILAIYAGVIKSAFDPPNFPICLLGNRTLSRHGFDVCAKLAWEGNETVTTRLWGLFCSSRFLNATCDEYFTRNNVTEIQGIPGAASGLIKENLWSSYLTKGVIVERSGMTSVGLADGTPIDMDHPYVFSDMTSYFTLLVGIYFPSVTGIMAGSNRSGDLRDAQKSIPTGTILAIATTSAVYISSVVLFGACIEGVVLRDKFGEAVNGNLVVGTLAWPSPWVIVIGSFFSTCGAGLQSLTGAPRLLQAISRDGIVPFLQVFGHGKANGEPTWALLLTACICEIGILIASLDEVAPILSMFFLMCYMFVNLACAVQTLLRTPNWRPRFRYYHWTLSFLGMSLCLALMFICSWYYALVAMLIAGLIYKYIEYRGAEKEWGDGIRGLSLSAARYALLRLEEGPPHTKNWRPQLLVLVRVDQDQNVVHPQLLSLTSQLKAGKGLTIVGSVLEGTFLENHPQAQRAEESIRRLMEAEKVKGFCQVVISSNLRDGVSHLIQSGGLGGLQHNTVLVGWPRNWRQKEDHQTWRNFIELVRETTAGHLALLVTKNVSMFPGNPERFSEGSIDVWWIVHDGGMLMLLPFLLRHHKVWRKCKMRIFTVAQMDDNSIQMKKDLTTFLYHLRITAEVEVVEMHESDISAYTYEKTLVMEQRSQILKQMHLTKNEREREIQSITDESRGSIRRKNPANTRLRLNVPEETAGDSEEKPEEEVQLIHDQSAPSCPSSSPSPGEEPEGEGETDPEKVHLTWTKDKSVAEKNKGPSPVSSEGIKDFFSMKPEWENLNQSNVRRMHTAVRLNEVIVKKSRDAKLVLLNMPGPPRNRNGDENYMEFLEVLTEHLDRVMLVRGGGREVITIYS
PKD1 inh = inhibitors of human PKD1 kinase, biochemical, fluorescence polarization. Serine/threonine-protein kinase D1 (Homo sapiens), Q15139. PKD1 kinase fluorescence polarization assay. inhibition, % (test concentration not listed). 200,000 tested, 0.056% active. AID 797, 2007; in the data active = inhibition above about 50%
MDM2 E3 inh = MDM2-luciferase reporter signal enhancers, primary screen, MDM2 E3 ligase inhibitor project, cell-based, luminescence, 1536-well; E3 ubiquitin-protein ligase Mdm2 (Homo sapiens), Q00987; signal enhancement, % at 5 µM; 210,000 tested, 0.11% active; cell-based MDM2 ubiquitination luciferase reporter, 2 h; 0 = plate control, 100 = twice control, blank-subtracted;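 active = signal enhancement of 30% or more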;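 also: luminescence tracks abundance of the self-degrading MDM2-luciferase fusion protein; higher signal means inhibition of MDM2 E3 ligase activity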
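Test system: mammalian cells stably expressing self-ubiquitinating, self-degrading MDM2 E3–luciferase fusion; Amount: 2000 cells in each well; Medium: DMEM; Schedule: 4 h settle plus 2 h compound, 37 °C; Technique: SteadyLite luciferase luminescence after 15 min room-temperature reagent incubation; Benchmarks: plate control and blank wells.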
Arbovirus inh = antivirals against arbovirus infection, primary screen, cell-based, full library, 10K replicate subset; 200,000 tested, 0.37% active; arbovirus infection cell-based antiviral screen; inhibition, % at 10 µM; in the data active = inhibition above about 30%
ROMK primary = ROMK potassium channel modulators, primary screen, cell-based, thallium flux, MLSMR library | ATP-sensitive inward rectifier potassium channel 1 (Homo sapiens), P48048 | Tet-inducible ROMK, thallium flux fluorescence; actives lie on both sides | B-score at 10 µM | 130,000 tested, 2% active | AID 1918, 2009;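 active = signal ratio slope over the read window, or its plate-corrected B-score, at least 3 SD from the plate mean, either direction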;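 also: B-score of the F/F0 ratio slope over 7 to 12 s after thallium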
KCC2 secondary = KCC2 modulators in sodium-free buffer, confirmation, cell-based, HEK293 KCC2, thallium flux, secondary assay. normalised thallium flux (F/F0 slope) at 10 µM. 3,700 tested, 15% active. AID 1713, 2009. shares compounds with KCC2 mod. FluoZin2 fluorescence; hits give high values;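 active = thallium flux slope above the same plate's solvent-only control mean plus 3 SD; inconclusive = the two replicate wells disagree; inactive = no significant difference from solvent-only control wells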
KCC2 bumet counter = thallium flux persisting under bumetanide in KCC2 cells, confirmation, counter-screen for KCC2 modulator project, cell-based, HEK293 KCC2, FluoZin2, secondary assay 3. shares compounds with KCC2 mod. HEK293-KCC2 + bumetanide/ouabain; hits give high values. normalized thallium flux at 10 µM. 3,700 tested, 49% active. AID 1714, 2009;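 active = thallium entry rate above the same plate's blocked-transporter control wells by more than 3 SD; inconclusive = the two repeat wells disagree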;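 also: raw slope of fluorescence over initial fluorescence between 10 and 20 s after thallium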
KCC2 sec2 = KCC2 modulators without ouabain present, confirmation, cell-based, HEK293 KCC2, thallium flux, FluoZin2, secondary assay 2 | shares compounds with KCC2 mod | thallium flux FluoZin2 fluorescence; actives lie on both sides; F/F0 rise rate, 10–20 s post-thallium | normalized thallium flux at 10 µM | 3,700 tested, 23% active;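 active = thallium flux slope more than 3 SD above or below the plate's solvent-only control mean, mostly below; inconclusive = the two repeat wells disagreed; inactive = no significant shift from solvent-only controls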;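 also: raw slope with 0.1% DMSO as baseline and bumetanide as block control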
HEK counter1 = thallium flux modulation in parental HEK cells, confirmation, counter-screen for KCC2 modulator project, cell-based, counterscreen 1 | shares compounds with KCC2 mod | HEK293 parental cells, thallium flux FluoZin2, ouabain; baseline-ratio fluorescence slope, 10–20 s after thallium | thallium flux rate (normalised fluorescence) at 10 µM | 3,700 tested, 46% active;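 active = thallium flux rate significantly above the same plate's solvent-only control wells, beyond their mean plus 3 SD; inconclusive = the two replicate wells gave conflicting results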
KCC2 ouabain = KCC2 inhibitors and activators, ouabain retest, confirmation, HEK-KCC2 cells. AID 1717, 2009. HEK293-KCC2, thallium flux FluoZin2 fluorescence; bidirectional: low = inhibitor, high = activator. 3,700 tested, 48% active. shares compounds with KCC2 mod. raw Tl+ flux slope (below DMSO = inhibition, above = activation) at 10 µM;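 active = thallium flux slope beyond 3 SD from same-plate DMSO control mean in most replicates, usually higher, sometimes lower; inconclusive = repeat tests gave conflicting results; inactive = no significant difference from controls in most replicates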;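 also: slope of initial-normalized fluorescence between seconds 10 and 20 after thallium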
HEK counter2 = native HEK Tl+ uptake effects, second counter-screen – HEK cells, counterscreen 2, counter-screen for KCC2 modulator project, confirmation | 3,700 tested, 33% active | thallium flux slope at 10 µM | HEK293 parental, thallium flux FluoZin-2 fluorescence slope | shares compounds with KCC2 mod;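 active = thallium flux slope above the same plate's solvent-control mean plus 3 SD in both duplicate wells; inconclusive = duplicate wells that disagreed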;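 also: run without ouabain in cells lacking the KCC2 cotransporter; slope of fluorescence scaled to its starting value between 10 and 20 s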
* hit, by the source's call.

What do the screens show for `O=C(c1ccc2ccccc2c1)N1CCN(c2ccc(O)cc2)CC1`?
m-calpain inh: -37.1; KCC2 mod: -3.7*; PKD1 inh: -1.5; MDM2 E3 inh: 5.0; Arbovirus inh: -35.8; KCC2 secondary: 0.0104; KCC2 bumet counter: 0.00623; KCC2 sec2: 0.0328; HEK counter1: 0.00817; KCC2 ouabain: 0.019; HEK counter2: 0.0122

What do the screens show for `Cc1nn(-c2ccc(F)cc2)c(Cl)c1/C=C(\CCC(=O)O)c1nc2ccccc2s1`?
m-calpain inh: 11.0; KCC2 mod: -9.41*; PKD1 inh: 6.9; MDM2 E3 inh: -19.1; Arbovirus inh: -5.9; KCC2 secondary: inconclusive; KCC2 bumet counter: inconclusive; KCC2 sec2: 0.0178*; HEK counter1: 0.00592*; KCC2 ouabain: 0.00929*; HEK counter2: inconclusive

What do the screens show for `Cc1ccc(NC(=O)COC(=O)CCc2nc3ccccc3c(=O)[nH]2)cc1Cl`?
m-calpain inh: 31.2; KCC2 mod: -0.0345; PKD1 inh: -0.3; MDM2 E3 inh: -16.2; Arbovirus inh: 5.2; ROMK primary: 0.577

Results for Cc1ccc(C(C(=O)NC(C)(C)C)N(Cc2cccnc2)C(=O)C(=O)NC2CCCCC2)o1 (stereo unspecified) ?
m-calpain inh: 20.4; KCC2 mod: 0.436; PKD1 inh: -6.1; MDM2 E3 inh: -7.2; Arbovirus inh: 3.2; ROMK primary: -0.388

How did CC(C)n1c(SCC(=O)Nc2ccccc2N2CCOCC2)nc2c1c(=O)n(C)c(=O)n2C do in these assays?
m-calpain inh: -15.7; PKD1 inh: -5.0; MDM2 E3 inh: 11.9; Arbovirus inh: -3.7; KCC2 secondary: 0.00645; KCC2 bumet counter: 0.00421; KCC2 sec2: 0.0296; HEK counter1: 0.00751; KCC2 ouabain: 0.0178; HEK counter2: 0.00983

Results for O=C(NC(=S)N1CCN(c2ccc(F)cc2)CC1)c1cccs1 ?
m-calpain inh: 5.5; KCC2 mod: 32.4*; PKD1 inh: -7.2; MDM2 E3 inh: -10.6; Arbovirus inh: 1.2; ROMK primary: 2.61; KCC2 secondary: 0.0124*; KCC2 bumet counter: 0.115*; KCC2 sec2: 0.11*; HEK counter1: 0.115*; KCC2 ouabain: 0.113*; HEK counter2: 0.112*

What do the screens show for `CC(NC(=O)CSC1=NCCS1)c1ccccc1` (stereo unspecified)?
m-calpain inh: -12.6; KCC2 mod: 0.682; PKD1 inh: -1.1; MDM2 E3 inh: -8.4; Arbovirus inh: -7.2

Results for CCc1cc(-c2n[nH]c(=S)n2Cc2ccccc2)cs1 ?
m-calpain inh: 17.1; KCC2 mod: 14.7*; PKD1 inh: -1.9; MDM2 E3 inh: -11.5; Arbovirus inh: -13.9; ROMK primary: 0.0801; KCC2 secondary: 0.00671; KCC2 bumet counter: 0.0198*; KCC2 sec2: 0.0301; HEK counter1: 0.0158*; KCC2 ouabain: inconclusive; HEK counter2: 0.0113*

How did CCN(CC)S(=O)(=O)c1ccc(NC(=O)CSc2ncnc3ccccc23)cc1 do in these assays?
m-calpain inh: 5.7; KCC2 mod: -5.16*; PKD1 inh: -9.2; MDM2 E3 inh: -2.2; Arbovirus inh: 3.2; ROMK primary: -0.000579; KCC2 secondary: 0.00919; KCC2 bumet counter: 0.00714; KCC2 sec2: inconclusive; HEK counter1: 0.0066; KCC2 ouabain: 0.0132*; HEK counter2: 0.0106

Results for O=C(CSc1ccc(-c2ccc(F)cc2)nn1)N1CCOCC1 ?
m-calpain inh: 6.0; KCC2 mod: -1.11; PKD1 inh: -1.6; MDM2 E3 inh: -5.0; Arbovirus inh: 7.3; ROMK primary: -1.05

Results for O=C1CC(c2ccccc2)CC(O)=C1C=NCc1ccccc1Cl (stereo unspecified) ?
m-calpain inh: 30.8; KCC2 mod: 0.615; PKD1 inh: -3.3; MDM2 E3 inh: -1.7; Arbovirus inh: -17.4

Results for COc1cccc([C@@H]2Oc3ccc(OC)cc3C(=O)[C@H]2OC(=O)Nc2cc(OC)c(OC)c(OC)c2)c1 ?
m-calpain inh: -35.5; KCC2 mod: 0.166; PKD1 inh: -14.4; Arbovirus inh: 5.1; ROMK primary: 2.29

What do the screens show for `Cc1csc(NC(=O)CSc2ccc(-c3ccccn3)nn2)n1`?
m-calpain inh: 15.7; KCC2 mod: -4.86*; PKD1 inh: -9.3; MDM2 E3 inh: -10.8; Arbovirus inh: -36.7; ROMK primary: -1.35; KCC2 secondary: 0.0166; KCC2 bumet counter: 0.00481; KCC2 sec2: 0.0232*; HEK counter1: inconclusive; KCC2 ouabain: 0.012*; HEK counter2: 0.0099

What do the screens show for `Cc1cc(C)n(-c2nc(-n3nc(C)cc3C)c3c4c(sc3n2)COC(C)(C)C4)n1`?
m-calpain inh: -7.0; PKD1 inh: -39.3; MDM2 E3 inh: -13.6; Arbovirus inh: -0.3; ROMK primary: -0.0112

Results for Cc1cc(=O)[nH]c(SCC(=O)Nc2ccccc2[N+](=O)[O-])n1 ?
m-calpain inh: -16.8; KCC2 mod: 0.0808; MDM2 E3 inh: -16.9

What do the screens show for `Cc1ccc(C(=O)N2CCC(Cc3ccccc3)CC2)cc1[N+](=O)[O-]`?
m-calpain inh: 8.6; KCC2 mod: -5.68*; PKD1 inh: -4.6; MDM2 E3 inh: -6.0; Arbovirus inh: 3.9; ROMK primary: 0.0362; KCC2 secondary: 0.00805; KCC2 bumet counter: inconclusive; KCC2 sec2: 0.0336; HEK counter1: 0.00337; KCC2 ouabain: 0.0143*; HEK counter2: 0.0115
